Test results: ChEMBL document CHEMBL4715738, “In Vitro Antibacterial Activity of Curcumin-Polymyxin B Combinations against Multidrug-Resistant Bacteria Associated with Traumatic Wound Infections” (J Nat Prod, 2016)
Activity calls are given as the source filed them.

Experiments:
Staphylococcus aureus [1] = test: Synergistic antibacterial activity against methicillin-resistant Staphylococcus aureus NCTC 12493 assessed as fractional inhibitory concentration index measured after 24 hrs in presence of curcumin by checkerboard assay; type: functional
Method in brief: (§1)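 FICI was derived from checkerboard MICs. Synergy was defined as FICI ≤ 0.5 and additive as FICI > 0.5−4.0. Where an MIC was not reached, the dilution above the maximum dose was used in the FICI calculation. Experiments were run in triplicate and reported as means.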

Acinetobacter baumannii [2] = test: Antibacterial activity against Acinetobacter baumannii NCTC 19606 assessed as log reduction in colony forming units at MIC measured after 6 hrs by time kill assay; type: functional
Method in brief: (§2)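 Time-kill in Mueller-Hinton 2 broth. Inoculum was a 1/1000 dilution of a 16 h overnight culture, about 10^6 CFU/mL, 10 mL per tube. Arms were each agent alone at ×1 MIC, or the combination at ×1 MIC plus ×0.5 MIC partner. Incubated at 37 °C with continuous agitation for 24 h. Samples taken at 0, 2, 4, 6 and 24 h, serially diluted and plated on IsoSensitest agar for CFU counts.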

Escherichia coli [3] = test: Synergistic antibacterial activity against Escherichia coli EC2 harboring CTX-M-15 assessed as fractional inhibitory concentration index measured after 24 hrs in presence of curcumin by checkerboard assay; type: functional; method in brief: as §1
Staphylococcus aureus [4] = test: Synergistic antibacterial activity against Staphylococcus aureus ATCC 25923 assessed as fractional inhibitory concentration index measured after 24 hrs in presence of curcumin by checkerboard assay; type: functional; method in brief: as §1
Streptococcus pyogenes [5] = test: Antibacterial activity against Streptococcus pyogenes SPY3 assessed as reduction in bacterial growth incubated for 24 hrs in presence of curcumin; type: functional
Enterococcus faecalis [6] = test: Antibacterial activity against […] Enterococcus faecalis ATCC 29212 assessed as reduction in bacterial growth incubated for 24 hrs in presence of curcumin; type: functional
Enterococcus faecium [7] = test: Antibacterial activity against vancomycin-resistant Enterococcus faecium OEF42 assessed as reduction in bacterial growth incubated for 24 hrs in presence of curcumin; type: functional
[8] = test system: Stenotrophomonas maltophilia; test: Antibacterial activity against Stenotrophomonas maltophilia NCTC 10258 assessed as reduction in colony formation at MIC measured after 24 hrs by time kill assay; type: functional, organism-based; method in brief: as §2
Staphylococcus aureus [9] = test: Antibacterial activity against Staphylococcus aureus ATCC 25923 assessed as reduction in bacterial growth incubated for 24 hrs in presence of curcumin; type: functional
Pseudomonas aeruginosa [10] = test: Synergistic antibacterial activity against Pseudomonas aeruginosa ATCC 27853 assessed as fractional inhibitory concentration index measured after 24 hrs in presence of curcumin by checkerboard assay; type: functional
Method in brief: (§3)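 FICI calculated from combination MICs; ≤0.5 taken as synergy and >0.5–4.0 as additive. Where an MIC was not reached, the dilution above the highest concentration tested was used in the calculation. Run in triplicate and reported as means.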

Pseudomonas aeruginosa [11] = test: Antibacterial activity against Pseudomonas aeruginosa PA30 harboring VIM-2 assessed as reduction in bacterial growth incubated for 24 hrs in presence of curcumin; type: functional
Escherichia coli [12] = test: Antibacterial activity against Escherichia coli EC2 harboring CTX-M-15 assessed as reduction in bacterial growth incubated for 24 hrs in presence of curcumin; type: functional
Streptococcus pyogenes [13] = test: Synergistic antibacterial activity against Streptococcus pyogenes SPY1 assessed as fractional inhibitory concentration index measured after 24 hrs in presence of curcumin by checkerboard assay; type: functional; method in brief: as §3
HaCaT = test: Cytotoxicity against human HaCaT cells at 6.1 uM measured after 4 hrs by CyTox 96 nonradioactive assay relative to control; type: cell-based
Streptococcus pyogenes [14] = test: Antibacterial activity against Streptococcus pyogenes SPY2 assessed as reduction in bacterial growth incubated for 24 hrs in presence of curcumin; type: functional
[15] = test system: Stenotrophomonas maltophilia; test: Antibacterial activity against Stenotrophomonas maltophilia SMB07 assessed as reduction in bacterial growth incubated for 24 hrs in presence of curcumin; type: functional
Acinetobacter baumannii [16] = test: Antibacterial activity against Acinetobacter baumannii NCTC 19606 assessed as reduction in bacterial growth incubated for 24 hrs in presence of curcumin; type: functional
Acinetobacter baumannii [17] = test: Antibacterial activity against Acinetobacter baumannii AB16 harboring OXA-23 clone 2 assessed as reduction in bacterial growth incubated for 24 hrs in presence of curcumin; type: functional
Pseudomonas aeruginosa [18] = test: Antibacterial activity against Pseudomonas aeruginosa ATCC 27853 assessed as reduction in bacterial growth incubated for 24 hrs in presence of curcumin; type: functional
Escherichia coli [19] = test: Antibacterial activity against Escherichia coli EC204 harboring NDM-1 assessed as reduction in bacterial growth incubated for 24 hrs in presence of curcumin; type: functional
Streptococcus pyogenes [20] = test: Synergistic antibacterial activity against Streptococcus pyogenes SPY2 assessed as fractional inhibitory concentration index measured after 24 hrs in presence of curcumin by checkerboard assay; type: functional; method in brief: as §3
Escherichia coli [21] = test: Antibacterial activity against Escherichia coli NCTC 12241 assessed as reduction in bacterial growth incubated for 24 hrs in presence of curcumin; type: functional
Pseudomonas aeruginosa [22] = test: Potentiation of polymyxin B-induced antibacterial activity against Pseudomonas aeruginosa ATCC 27853 assessed as fold reduction in polymyxin B MIC measured after 24 hrs in presence of polymyxin B by checkerboard assay; type: functional
[23] = test system: Stenotrophomonas maltophilia; test: Bactericidal activity against Stenotrophomonas maltophilia NCTC […] assessed as log reduction in colony forming units at 0.5 fold MIC measured after 24 hrs in presence of polymyxin B at MIC by time kill assay; type: functional; method in brief: as §2
[24] = test system: Stenotrophomonas maltophilia; test: Antibacterial activity against Stenotrophomonas maltophilia NCTC 10258 assessed as reduction in bacterial colony formation at 0.5 fold MIC measured after 24 hrs by time kill assay; type: functional, organism-based; method in brief: as §2
Acinetobacter baumannii [25] = test: Antibacterial activity against Acinetobacter baumannii AB16 harboring OXA-23 clone 2 assessed as reduction in bacterial growth incubated for 24 hrs in presence of polymyxin B; type: functional
Staphylococcus aureus [26] = test: Antibacterial activity against methicillin-resistant Staphylococcus aureus NCTC 12493 assessed as reduction in bacterial growth incubated for 24 hrs in presence of polymyxin B; type: functional
Pseudomonas aeruginosa [27] = test: Bactericidal activity against Pseudomonas aeruginosa ATCC 27853 assessed as log reduction in colony forming units at 0.5 fold MIC measured after 24 hrs in presence of polymyxin B at MIC by time kill assay; type: functional; method in brief: as §2
Enterococcus faecalis [28] = test: Potentiation of polymyxin B-induced antibacterial activity against Enterococcus faecalis ATCC 29212 assessed as fold reduction in polymyxin B MIC measured after 24 hrs in presence of polymyxin B by checkerboard assay
Escherichia coli [29] = test: Antibacterial activity against Escherichia coli NCTC 12241 assessed as reduction in bacterial growth incubated for 24 hrs in presence of polymyxin B; type: functional
[30] = test system: Stenotrophomonas maltophilia; test: Antibacterial activity against Stenotrophomonas maltophilia SMS01 assessed as reduction in bacterial growth incubated for 24 hrs in presence of polymyxin B; type: functional
Acinetobacter baumannii [31] = test: Potentiation of polymyxin B-induced antibacterial activity against Acinetobacter baumannii NCTC 19606 assessed as fold reduction in polymyxin B MIC measured after 24 hrs in presence of polymyxin B by checkerboard assay; type: functional
Enterococcus faecium [32] = test: Potentiation of polymyxin B-induced antibacterial activity against vancomycin-resistant Enterococcus faecium OEF65 assessed as fold reduction in polymyxin B MIC measured after 24 hrs in presence of polymyxin B by checkerboard assay; type: functional
Pseudomonas aeruginosa [33] = test: Antibacterial activity against Pseudomonas aeruginosa PA14 assessed as reduction in bacterial growth incubated for 24 hrs in presence of polymyxin B; type: functional

With `CC[C@H](C)CCCCC(=O)N[C@@H](CCN)C(=O)N[C@H](C(=O)N[C@@H](CCN)C(=O)N[C@H]1CCNC(=O)[C@H]([C@@H](C)O)NC(=O)[C@H](CCN)NC(=O)[C@H](CCN)NC(=O)[C@H](CC(C)C)NC(=O)[C@@H](Cc2ccccc2)NC(=O)[C@H](CCN)NC1=O)[C@@H](C)O.O=S(=O)(O)O` the “fractional inhibitory concentration index (FICI)” value (Staphylococcus aureus [1]) was 0.031, the Activity (Acinetobacter baumannii [2]) was 2 log10CFU/ml and the “fractional inhibitory concentration index (FICI)” value (Escherichia coli [3]) was 0.266. For the same compound, the “fractional inhibitory concentration index (FICI)” value (Staphylococcus aureus [4]) was 0.156, the MIC (Streptococcus pyogenes [5]) was 0.79 µM and the MIC (Enterococcus faecalis [6]) was 0.096 µM. For the same compound, the MIC (Enterococcus faecium [7]) was 3.1 µM, the Activity [8] was “inactive” and the MIC (Staphylococcus aureus [9]) was 6.1 µM. The “fractional inhibitory concentration index (FICI)” value (Pseudomonas aeruginosa [10]) was 0.079, the MIC (Pseudomonas aeruginosa [11]) was 0.19 µM and the MIC (Escherichia coli [12]) was 0.024 µM. The “fractional inhibitory concentration index (FICI)” value (Streptococcus pyogenes [13]) was 0.094, the Activity (HaCaT) was 2% and the MIC (Streptococcus pyogenes [14]) was 0.79 µM. It also gave an MIC [15] of 0.0313 µM, an MIC (Acinetobacter baumannii [16]) of 0.012 µM and an MIC (Acinetobacter baumannii [17]) of 0.012 µM. For the same compound, the MIC (Pseudomonas aeruginosa [18]) was 0.006 µM, the MIC (Escherichia coli [19]) was 0.024 µM and the “fractional inhibitory concentration index (FICI)” value (Streptococcus pyogenes [20]) was 0.188. It also gave an MIC (Escherichia coli [21]) of 0.024 µM.

For `COc1cc(/C=C/C(=O)CC(=O)/C=C/c2ccc(O)c(OC)c2)ccc1O` [CURCUMIN], the “fold change (FC)” value (Pseudomonas aeruginosa [22]) was 3, the Activity [23] was over 3 log10CFU/ml and the Activity [24] was “inactive”. For the same compound, the MIC (Acinetobacter baumannii [25]) was 22 µM, the MIC (Staphylococcus aureus [26]) was 43 µM and the Activity (Pseudomonas aeruginosa [27]) was over 3 log10CFU/ml. The “fold change (FC)” value (Enterococcus faecalis [28]) was 3, the MIC (Escherichia coli [29]) was 43 µM and the MIC [30] was 22 µM. For the same compound, the “fold change (FC)” value (Acinetobacter baumannii [31]) was 3, the “fold change (FC)” value (Enterococcus faecium [32]) was 3 and the MIC (Pseudomonas aeruginosa [33]) was 22 µM.
